According to PMC4784479 (Arthritis & rheumatology (Hoboken, N.J.), 2015):
*1 amine or outer side, *2 acyl side, *3 side chain or, on linkers, in order; H or OH if unused. Where a SMILES comes first, the peptide text is derived from it. Bridges are numbered along the chain shown (N, C = ends). Where no end group is shown, it is not given here. [ ]: non-standard residue; d: D form. X1 = O=C(O)C[C@@H](C(=O)[*:2])N(CCCCN[*:3])[*:1]; X2 = C[C@@H](C(=O)[*:2])N(CCCCN[*:3])[*:1]; CO = O=C([*:1])[*:2]

Tests used:
[1] = test system: DBA/1 mice with CIA; assay: Collagen-induced arthritis; format: in vivo, mouse; conditions: disease amelioration at ng/kg-range doses; comparison with ref 24–26
[2] = test system: primary mouse BMCs; assay: In vitro OC differentiation, primary mouse BMCs; format: cell-based; conditions: SE ligand 65–79*0401 29 μM, Fig. 1J
How it was run: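 Primary bone marrow cells from mouse femurs and tibias were plated at 2 × 10^5/well in MEM with 10% FBS and penicillin/streptomycin. They received 10 ng/ml M-CSF alone for 2 d, then 4 d more with 10 ng/ml M-CSF plus 20 ng/ml RANKL, with or without SE ligand 65–79*0401 (29 μM). Cultures were fixed and TRAP-stained. TRAP-positive cells with more than three nuclei were counted. Results are mean ± SEM; Student's t-test.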

[3] = target: T1, SE-activated NO signaling (Mus musculus, UniProt P14211); assay: SE ligand-activated NO signaling assay; format: cell-based; conditions: Linear DKCLA 170 μM, SE ligand 65–79*0401 57 μM, Fig. 1F
T1 sequence (P14211 18-416): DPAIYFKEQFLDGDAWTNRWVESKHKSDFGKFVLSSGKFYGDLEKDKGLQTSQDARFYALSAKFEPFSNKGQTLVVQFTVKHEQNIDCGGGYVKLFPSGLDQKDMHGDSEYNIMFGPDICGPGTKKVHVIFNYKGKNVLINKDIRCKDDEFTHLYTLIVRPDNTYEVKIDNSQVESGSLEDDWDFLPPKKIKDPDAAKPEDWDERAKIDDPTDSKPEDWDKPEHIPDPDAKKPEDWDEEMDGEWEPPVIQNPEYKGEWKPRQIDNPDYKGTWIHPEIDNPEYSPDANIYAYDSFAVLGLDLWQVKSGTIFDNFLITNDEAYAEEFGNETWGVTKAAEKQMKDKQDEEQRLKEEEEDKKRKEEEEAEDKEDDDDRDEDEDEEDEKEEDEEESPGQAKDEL

[4] = target: T2, recombinant mouse CRT (Mus musculus, UniProt P14211); assay: SPR direct interaction with CRT; format: binding; conditions: immobilized recombinant CRT, Fig. 1A
T2 sequence (P14211 18-416): T1 sequence (P14211 18-416)
How it was run: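 Direct binding was measured by SPR on a CM5 chip preconditioned with NaOH, HCl and SDS pulses and activated with EDC/NHS. Recombinant mouse CRT was amine-coupled at 100 μg/ml (about 5500 RU), then ethanolamine-blocked. Analytes were injected at various concentrations at 25°C and 10 μl/min in HEPES pH 7.4 buffer with KCl, CaCl2, ZnCl2 and P-20. Signal was read in real time as resonance units.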

| Interaction with CRT (SPR) [4] | Molecule | In vivo potency in CIA relative to emerging drugs (mg/kg-range doses) [1] | Incremental SE-activated OC differentiation [2] | Inhibition of SE ligand-activated NO signaling [3] |
| --- | --- | --- | --- | --- |
| – | CC(C)C[C@@H]1NC(=O)[C@H](CS)NC(=O)[C@H](CCCCN)NC(=O)[C@H](CC(=O)O)N(C(=O)[C@@H](N)Cc2c[nH]c3ccccc23)CCCCNC(=O)NCCCCN([C@@H](C)C(N)=O)C1=O [HS(4–4)c Trp] (H-W[X1]KCL[X2]-NH2; linker 2-6 via CO; N-terminus and C-terminus assumed) | 1,000,000 fold | significantly inhibited | – |
| interacted with CRT | Ac-DKCLA (N-terminus assumed) [DKCLA] | – | – | specifically blocked SE ligand-activated NO signaling |
